Rows were chosen to be rich in hits. Some 2% of all compounds tested hit in one or more screens of this group.
PAD4 inh = human PAD4 inhibitors, primary screen, biochemical, fluorescence polarization, 1536-well format. recombinant PAD4, RCA probe fluorescence polarization. inhibition, % at 6.36 µM. 330,000 tested, 0.41% active. AID 485272, 2010;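 active means percent inhibition above a cutoff equal to the mean of all tested compounds plus 3 SD, cut at about 15% in these data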
CTSL1 counter = Fasciola hepatica cathepsin L1 inhibitors, primary screen, counter-screen for PFM18AAP inhibitor project, biochemical, QFRET, fluorogenic peptide substrate; AID 1906, 2009; 300,000 tested, 0.49% active; inhibition, % at 5.96 µM; recombinant F. hepatica cathepsin L1, Z-Leu-Arg-MCA fluorescence;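 active means inhibition above the mean of all tested compounds plus 3 SD, set per screening campaign, cut at about 17% in these data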
PP5 inh = PP5 phosphatase inhibitors, primary screen, biochemical, fluorescence | purified PP5c, OMFP substrate fluorescence | inhibition, % at 6.7 µM | 320,000 tested, 0.18% active;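 active means inhibition above the campaign's mean inhibition across all tested compounds plus 3 SD, cut at about 9.5% in these data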
GSTO1 counter = inhibitors of recombinant GSTO1, primary screen, counter-screen for RBBP9 inhibitor project, biochemical, fluorescence polarization; Glutathione S-transferase omega-1 (Homo sapiens), P78417; activity-based probe fluorescence polarization; inhibition, % at 5.96 µM; 300,000 tested, 1.1% active;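 active means inhibition above the campaign mean inhibition plus 3 SD, cut at about 35% in these data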
Target sequence (P78417 whole entry, looked up): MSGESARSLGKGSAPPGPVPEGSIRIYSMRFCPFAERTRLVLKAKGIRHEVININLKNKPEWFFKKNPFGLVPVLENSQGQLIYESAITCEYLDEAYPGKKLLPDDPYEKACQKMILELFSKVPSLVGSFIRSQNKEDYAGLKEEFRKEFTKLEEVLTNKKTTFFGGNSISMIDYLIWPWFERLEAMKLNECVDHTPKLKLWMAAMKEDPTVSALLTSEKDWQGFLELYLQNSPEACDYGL
Apaf-1 inh = inhibitors of human Apaf-1 apoptosome, primary screen, biochemical, DEVD-Rh110 fluorescence, uHTS; reconstituted apoptosome caspase-3 activity; inhibition, % at 20 µM; 330,000 tested, 0.71% active; AID 489030, 2010; active means inhibition of at least 40% at 20 µM
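System: Apoptosome proteins | Medium: Hepes pH 7.5 with detergent and BSA | Also added: Cytochrome c trigger plus (Z-DEVD)2-Rh110 caspase-3 substrate | Incubation: 30 min compound preincubation, 50 min activation, room temperature | Detection: Rhodamine 110 fluorescence at Ex 480/Em 540 nm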
UCH37 DUB inh = inhibitors of human UCH37 deubiquitinase, primary screen, biochemical, Ub-AMC cleavage, fluorescence; purified proteasome/UCH37; 330,000 tested, 0.33% active; inhibition, % (test concentration not listed); AID 588478, 2011;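 active means mean inhibition over replicate wells above about 20%, limit read from the data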
Target sequence (Q9Y5K5 whole entry, looked up): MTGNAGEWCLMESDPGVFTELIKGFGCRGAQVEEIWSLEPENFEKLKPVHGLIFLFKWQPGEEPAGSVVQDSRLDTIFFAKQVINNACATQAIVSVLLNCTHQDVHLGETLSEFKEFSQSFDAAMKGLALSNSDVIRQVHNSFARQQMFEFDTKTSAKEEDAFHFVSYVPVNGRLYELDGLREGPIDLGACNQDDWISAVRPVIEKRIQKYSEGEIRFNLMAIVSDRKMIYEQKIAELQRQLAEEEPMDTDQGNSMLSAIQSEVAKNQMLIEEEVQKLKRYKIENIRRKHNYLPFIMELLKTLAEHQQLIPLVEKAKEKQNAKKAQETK
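Schedule: 30 min plus 25 min, room temperature / Material: human UCH37 within purified proteasomes / Technique: AMC fluorescence intensity at 355/460 nm / Buffer or medium: pH 7.4 Tris-HCl (50 mM) with ovalbumin, ATP-MgCl2, DTT / Controls: wells without proteasome as full block, compound-free enzyme plus substrate as uninhibited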
GSTO1 confirm = GSTO1 inhibitor hit confirmation, counter-screen for RBBP9 inhibitor project, biochemical, fluorescence polarization, triplicate; AID 2176, 2009; inhibition, % at 5.96 µM; shares compounds with GSTO1 counter; recombinant GSTO1, probe fluorescence polarization; 2,400 tested, 54% active;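 active means inhibition above the primary screen's cutoff, its mean inhibition plus 3 SD, cut at about 35% in these data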;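 further: loss of polarization as inhibitors block binding of rhodamine sulfonate ester activity probe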
PP5 conf = PP5 phosphatase inhibitors, confirmation, biochemical, fluorescence, human; 460 tested, 22% active; shares compounds with PP5 inh; inhibition, % at 6.7 µM; Purified PP5, fluorogenic phosphatase substrate; in the data active means inhibition above about 9.5%
PP1 inh counter = PP1 phosphatase inhibitors, counter-screen for PP5 inhibitor project, biochemical, fluorescence, triplicate; PP1 enzyme, fluorescent phosphatase substrate; AID 2355, 2010; shares compounds with PP5 inh; inhibition, % at 6.7 µM; 460 tested, 4% active; in the data active means inhibition above about 16%
PAD4 confirm = human PAD4 inhibitors, confirmation, biochemical, fluorescence polarization; shares compounds with PAD4 inh; recombinant PAD4, RCA probe fluorescence polarization; inhibition, % at 6.36 µM; 1,200 tested, 28% active; AID 488796, 2010;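 active means mean inhibition across replicates above the hit cutoff set by the earlier primary screen, cut at about 15% in these data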;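 further: inhibitors block active-site labeling by the probe so polarization falls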
Apaf-1 inh conf = Apaf-1 inhibitors, single-dose retest, confirmation, biochemical, fluorescence, DEVD-Rh110, 20 µM; shares compounds with Apaf-1 inh; reconstituted apoptosome, caspase-3 DEVD-Rh110 fluorescence; inhibition, % at 20 µM; 1,800 tested, 25% active;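 active means mean inhibition of at least 40% at 20 µM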
Rh110 interf inh = Rh110 fluorescence interference by putative Apaf-1 inhibitors, confirmation, artefact control for Apaf-1 inhibitor project, biochemical, 20 µM; shares compounds with Apaf-1 inh; quenched caspase reaction; activation (fluorescence interference), % at 20 µM; 1,800 tested, under 10 active; AID 504615, 2011;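 active means signal rise of 40% or more at 20 µM, treated as a fluorescence artifact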
Apaf1 inh interf = fluorescence interference of Apaf-1 inhibitor hits, dose response, artefact control for Apaf-1 inhibitor project. shares compounds with Apaf-1 inh. 460 tested, under 10 active. fluorescence interference counterscreen, Apaf-1 assay format. IC50, µM; call rule not given here
UCH37 reconfirm = retest of human UCH37 deubiquitinase inhibitors, confirmation, biochemical, Ub-AMC cleavage rate, fluorescence | Proteasome-bound UCH37 | inhibition, % at 20 µM | shares compounds with UCH37 DUB inh | 480 tested, 27% active;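 active means average inhibition over replicates above about 50%, so the earlier screening hit is confirmed, limit read from the data; inactive means the rest, counted as false positives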;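 further: based on cleavage rate fitted by regression over a 30 min kinetic read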
Numbers stand for hits; i = inactive; nt = no result shown; ! = repeats disagree.

SMILES | PAD4 inh | CTSL1 counter | PP5 inh | GSTO1 counter | Apaf-1 inh | UCH37 DUB inh | PP5 conf | PP1 inh counter | others
O=C(NCCCCc1ccccc1)c1ccccc1F | i | i | 12 | i | i | i | i | i
COc1ccccc1CNC1CCCc2ccccc21 (configuration not stated) | nt | nt | nt | nt | i | i | nt | nt
COc1ccc(-c2cc(-c3c(O)c(OC)c4occc4c3OC)[nH]n2)cc1 | i | i | 11 | i | i | i | i | i
COc1cc(C=O)ccc1OC(=O)Nc1ccccc1 | i | i | 12 | i | i | nt | i | i
Cc1cccc(-c2nnc(NC(=O)c3ccc(Cl)cc3)o2)c1 | i | i | 9.6 | i | i | i | i | 24
O=C(Cc1ccc(Cl)cc1)N/N=C/c1ccccc1 | i | i | i | i | i | nt | nt | nt
Cc1cccc(-c2nc3ccccc3c(=O)n2NC(=S)N(C)C)c1 | i | i | i | i | i | i | nt | nt
Cc1cc(C(=O)O)ccc1-n1c(C)cc(/C=C(/C#N)C(=O)Nc2ccccc2)c1C | i | i | i | i | i | i | nt | nt
Cc1c(C(=O)NN=Cc2cccs2)nc2ccccn12 | nt | nt | nt | nt | nt | i | nt | nt
O=C(NC1=C(NC2CCS(=O)(=O)C2)C(=O)c2ccccc2C1=O)c1ccccc1 (configuration not stated) | 26 | i | i | 81 | 88 | 62 | nt | nt | GSTO1 confirm=71;PAD4 confirm=22;Apaf-1 inh conf=92;Rh110 interf inh=i;Apaf1 inh interf=i;UCH37 reconfirm=60
CCc1ccc(C(=O)NNC(=S)Nc2ccc(S(N)(=O)=O)cc2)s1 | i | i | 14 | i | i | nt | i | i
O=C1CC(O)(C(F)(F)F)Oc2c1ccc1ccccc21 (configuration not stated) | i | i | i | i | i | i | nt | nt
COc1ccc(-c2nn(-c3ccccc3)cc2C=NO)cc1 | nt | nt | nt | nt | nt | i | nt | nt
CC1(C)Cc2cccc(OCC(=O)Nc3cccnc3Cl)c2O1 | i | i | 16 | i | i | i | i | i
O=C(CC=NOCc1ccc(Cl)cc1Cl)Nc1ccccc1 | nt | nt | nt | nt | nt | i | nt | nt
O=C(Nc1cccc2ncccc12)c1ccc(-c2ccc(Br)cc2)o1 | i | i | 13 | i | i | i | i | i
Cc1[nH]c2ccccc2c1C=NNC(=O)Cn1nnc(-c2ccccc2)n1 | nt | nt | nt | nt | nt | i | nt | nt
O=C(O)c1cccc(NC2=C(N3CCOCC3)C(=O)c3ccccc3C2=O)c1 | i | 50 | i | 47 | 84 | 28 | nt | nt | GSTO1 confirm=i;Apaf-1 inh conf=81;Rh110 interf inh=i;Apaf1 inh interf=i;UCH37 reconfirm=i
CCOc1ccc(C(=O)/C=C/c2cn(CN3CCN(C)CC3)c3ccccc23)cc1 | i | i | 11 | i | i | i | i | i
Cc1cnc(NC(=O)C2=C(O)c3ccccc3S(=O)(=O)N2C)s1 | i | i | 15! | i | i | i | i | i
C/C(=N\Nc1ccc(C)c(Cl)c1)c1cccnc1 | i | i | i | i | i | nt | nt | nt
CCN(CCO)c1ncnc2c1sc1nc(C(C)C)c3c(c12)CC(C)(C)OC3 | i | i | i | i | i | i | nt | nt
O=C1C=C(N2CCOCC2)c2ccccc2C1=O | 60 | 112 | i | 90 | 98 | 97 | nt | nt | GSTO1 confirm=99;PAD4 confirm=66;Apaf-1 inh conf=100;Rh110 interf inh=i;Apaf1 inh interf=i;UCH37 reconfirm=130
CC(=O)N(C1=C(N)C(=O)c2ccccc2C1=O)c1ccccc1 | i | 30 | i | 59 | 67 | 37 | nt | nt | GSTO1 confirm=i;Apaf-1 inh conf=81;Rh110 interf inh=i;Apaf1 inh interf=i;UCH37 reconfirm=i
COc1ccc(C=NNc2ccccn2)c(OC)c1 | nt | nt | nt | nt | nt | i | nt | nt
SMILES | PAD4 inh | CTSL1 counter | PP5 inh | GSTO1 counter | Apaf-1 inh | UCH37 DUB inh | PP5 conf | PP1 inh counter | others
Cc1cccc(NC2=C(NC(=O)c3ccccc3)C(=O)c3ccccc3C2=O)c1 | i | i | i | 56 | 73 | 52 | nt | nt | GSTO1 confirm=38;Apaf-1 inh conf=58;Rh110 interf inh=i;Apaf1 inh interf=i;UCH37 reconfirm=i
O=C(NN=C/C(Br)=C/c1ccccc1)c1cccs1 | nt | nt | nt | nt | nt | i | nt | nt
Cc1ccc(-n2c(C)cc(=O)cc2C)c(C)c1 | i | i | i | i | i | i | nt | nt
Clc1cccc(OCCCCCN2CCOCC2)c1 | i | i | 10 | i | i | i | i | i
C=C(C)CSC1=C(C#N)C(c2ccsc2)CC(=O)N1 (configuration not stated) | i | i | 11 | i | i | i | i | i
Cc1c(NS(=O)(=O)c2cc(C(=O)NCc3cccc(Cl)c3)ccc2Cl)c(=O)n(-c2ccccc2)n1C | nt | nt | nt | nt | nt | i | nt | nt
O=C(Nc1cc(C(F)(F)F)cc(C(F)(F)F)c1)c1ccc(Cn2cc(C(F)(F)F)ccc2=O)cc1 | i | i | 11 | i | i | i | 11 | i
COc1cc(C=NNC(=O)Cn2ccc(C(F)(F)F)n2)cc(OC)c1OC | nt | nt | nt | nt | nt | i | nt | nt
O=C(NN=c1c(=O)c2ccccc2c1=O)c1ccccc1 | 44 | 61 | i | 77 | 96 | 79 | nt | nt | GSTO1 confirm=72;PAD4 confirm=45;Apaf-1 inh conf=98;Rh110 interf inh=i;Apaf1 inh interf=i;UCH37 reconfirm=77
COC(=O)CCC(=O)OC1(C)C(=O)C=C2C=C(C3CC3)N(c3ccccc3)C=C2C1=O (configuration not stated) | i | i | 11 | i | i | i | 30 | i
CCOC(=O)C1=C(C)N=c2sc(=Cc3ccc(OCC(=O)O)cc3)c(=O)n2C1c1ccc(OC)cc1OC (configuration not stated) | nt | nt | nt | nt | nt | i | nt | nt
CCOCC(=O)OCC(=O)NC12CC3CC(CC(C3)C1)C2 | i | i | i | i | i | i | nt | nt

Screening results (PubChem BioAssay)
